# Legend:
# Plasmodium falciparum [1] = test: Antiplasmodial activity against Plasmodium falciparum Dd2 asexual blood stages after 3 days by HRP2 detection based ELISA method; type: functional, organism-based; settings: Dd2, 72 h
# Procedure, shortened: (§1)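 HRP2-based growth inhibition of P. falciparum asexual blood stages, 3D7 (chloroquine-sensitive) or Dd2 (multidrug-resistant). IC50 from 12 serial dilutions. Mean of at least two independent experiments, each run in duplicate.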
# L6 = test: Cytotoxicity against rat L6 cells after 72 hrs by alamar blue assay; type: cell-based; settings: L6, 72 h
# Plasmodium falciparum [2] = test: Antiplasmodial activity against Plasmodium falciparum 3D7 asexual blood stages after 3 days by HRP2 detection based ELISA method; type: functional, organism-based; settings: 3D7, 72 h; procedure, shortened: as §1
# [3] = Selectivity index, ratio of IC50 for rat L6 cells to IC50 for Plasmodium falciparum 3D7 asexual blood stages; type: toxicity, cell-based; settings: read-out: Ratio IC50
# Procedure, shortened: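 Selectivity index calculated as L6 cytotoxicity IC50 divided by P. falciparum 3D7 IC50, using unrounded cytotoxicity values.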
# Plasmodium berghei [4] = test: Antiplasmodial activity against Plasmodium berghei infected in mouse assessed as reduction in parasitemia level at 50 mg/kg, po dosed once daily for 4 days on 4, 24, 48 and 72 hrs post infection and measured on day 4; type: functional
# Procedure, shortened: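 Peters 4-day test in P. berghei-infected mice, n = 3 per group. 50 mg/kg given orally once daily at 4, 24, 48 and 72 h postinfection. Dosed as a solution or suspension in 70/30 Tween 80/ethanol diluted 10× with water. Parasitemia read from blood taken on day 4 (96 h postinfection), expressed as % reduction versus an infected untreated control.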
# [5] = Plasma concentration in Plasmodium berghei infected mouse at 50 mg/kg, po dosed once daily for 4 days on 4, 24, 48 and 72 hrs post infection and measured 4 hrs post dose by HPLC-MS/MS method; type: ADME, organism-based; parameters: dose 50 mg/kg, route oral
# Procedure, shortened: (§2)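 P. berghei-infected mice (n = 3 per group) given oral doses in 70/30 Tween 80/ethanol diluted 10× with water, at 4, 24, 48 and 72 h postinfection. Plasma drug levels (ng/mL) measured at 1, 4 and 24 h after oral treatment.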
# [6] = Plasma concentration in Plasmodium berghei infected mouse at 50 mg/kg, po dosed once daily for 4 days on 4, 24, 48 and 72 hrs post infection and measured 1 hr post dose by HPLC-MS/MS method; type: ADME, organism-based; parameters: dose 50 mg/kg, route oral; procedure, shortened: as §2
# Plasmodium falciparum [7] = test: Gametocytocidal activity against transgenic Plasmodium falciparum NF54-pfs16-GFP late stage gametocytes after 72 hrs by mitotracker red CM-H2XRos dye based confocal imaging assay; type: functional, organism-based; settings: NF54, 72 h
# Procedure, shortened: (§3)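 Late-stage gametocytes stained with MitoTracker Red, imaged, and scored by viable elongated MTR-positive morphology. % inhibition set relative to a puromycin 100% inhibition control. Compounds in 4% DMSO, top concentration 120 or 40 μM. IC50 from 21 serial dilutions. Mean of two independent experiments, each in duplicate.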
# Plasmodium berghei [8] = test: Antiplasmodial activity against Plasmodium berghei infected in mouse assessed as […] in mouse survival at 50 mg/kg, po dosed once daily for 4 days on 4, 24, 48 and 72 hrs post infection and measured on day 4 (reference value: 4 days); type: functional
# Procedure, shortened: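 Standard Peters 4-day test in P. berghei-infected mice (n = 3 per group), dosed orally at 4, 24, 48 and 72 h post-infection. Compound was dissolved or suspended in 70/30 Tween 80/ethanol and diluted 10× with water. Blood for parasitemia was taken on day 4 (96 h). Survival was given as mean days, with parasite-free at day 30 taken as cure. Untreated infected controls were euthanized on day 4.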
# [9] = Plasma concentration in Plasmodium berghei infected mouse at 50 mg/kg, po dosed once daily for 4 days on 4, 24, 48 and 72 hrs post infection and measured 24 hrs post dose by HPLC-MS/MS method; type: ADME, organism-based; parameters: dose 50 mg/kg, route oral; procedure, shortened: as §2
# Plasmodium falciparum [10] = test: Gametocytocidal activity against transgenic Plasmodium falciparum NF54-pfs16-GFP late stage gametocytes at 40 uM after 72 hrs by mitotracker red CM-H2XRos dye based confocal imaging assay; type: functional; settings: NF54, 72 h; procedure, shortened: as §3
# Mus musculus [11] = test: Toxicity in Plasmodium berghei infected mouse assessed as changes in general behaviors at 50 mg/kg, po dosed once daily for 4 days on 4, 24, 48 and 72 hrs post infection; type: organism-based; parameters: dose 50 mg/kg, route oral; settings: in vivo
# Procedure, shortened: (§4)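 P. berghei-infected mice (n = 3 per group) received four oral doses at 4, 24, 48 and 72 h post-infection. Vehicle was 70/30 Tween 80/ethanol diluted 10× with water. Mice were watched for acute toxicity signs: death, changes in general behaviour, and changes in physiological activities.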
# Mus musculus [12] = test: Toxicity in Plasmodium berghei infected mouse assessed as mouse mortality level at 50 mg/kg, po dosed once daily for 4 days on 4, 24, 48 and 72 hrs post infection; type: organism-based; parameters: dose 50 mg/kg, route oral; settings: in vivo; procedure, shortened: as §4
# Mus musculus [13] = test: Toxicity in Plasmodium berghei infected mouse assessed as changes in physiological activities at 50 mg/kg, po dosed once daily for 4 days on 4, 24, 48 and 72 hrs post infection; type: organism-based; parameters: dose 50 mg/kg, route oral; settings: in vivo; procedure, shortened: as §4
# Plasmodium falciparum [14] = test: Gametocytocidal activity against transgenic Plasmodium falciparum NF54-pfs16-GFP late stage gametocytes at 120 uM after 72 hrs by mitotracker red CM-H2XRos dye based confocal imaging assay; type: functional; settings: NF54, 72 h; procedure, shortened: as §3
IC50 (Plasmodium falciparum [1]),IC50 (Plasmodium falciparum [2]),Structure (SMILES),IC50 (L6),selectivity ratio [3],also measured
240 nM,100 nM,N/C(CC(O)c1cccc2ccccc12)=N\N=C\c1ccccc1 (stereo not drawn),17000 nM,170,–
3900 nM,3000 nM,N/C(=N\N=C\c1ccccc1)C(O)c1cccc2ccccc12 (stereo not drawn),300000 nM,100,–
> 10000 nM,> 10000 nM,N/C(=N\N=C\c1ccccc1)C(O)c1ccc2ccccc2c1 (stereo not drawn),–,–,–
62 nM,190 nM,Cc1ccc(/C=N/N=C(\N)CC(O)c2cccc3ccccc23)cc1 (stereo not drawn),6800 nM,36,–
300 nM,110 nM,N/C(CC(O)c1cccc2ccccc12)=N\N=C\c1ccc(C(F)(F)F)cc1 (stereo not drawn),26000 nM,234,–
210 nM,83 nM,COc1ccc(/C=N/N=C(\N)CC(O)c2cccc3ccccc23)cc1 (stereo not drawn),6300 nM,76,–
450 nM,250 nM,CCOc1cc(/C=N/N=C(\N)CC(O)c2cccc3ccccc23)ccc1O (stereo not drawn),4200 nM,17,–
94 nM,91 nM,N/C(CC(O)c1cccc2ccccc12)=N\N=C\c1cccc(Br)c1 (stereo not drawn),3900 nM,43,–
190 nM,190 nM,N/C(CC(O)c1cccc2ccccc12)=N\N=C\c1ccc(F)cc1F (stereo not drawn),4200 nM,22,–
550 nM,180 nM,N/C(CC(O)c1cccc2ccccc12)=N\N=C\c1ccc(F)c(F)c1 (stereo not drawn),17000 nM,95,–
190 nM,250 nM,N/C(CC(O)c1cccc2ccccc12)=N\N=C\c1ccc(Cl)c(Cl)c1 (stereo not drawn),16000 nM,63,–
1100 nM,2700 nM,N/C(CC(O)c1cccc2ccccc12)=N\N=C\c1cccnc1 (stereo not drawn),22000 nM,8,–
380 nM,510 nM,N/C(CC(O)c1cccc2ccccc12)=N\N=C\c1ccco1 (stereo not drawn),145000 nM,284,–
610 nM,240 nM,CCC/C(=N\N=C(/N)CC(O)c1cccc2ccccc12)c1ccccc1 (stereo not drawn),29000 nM,120,–
740 nM,400 nM,C/C(=N\N=C(/N)CC(O)c1cccc2ccccc12)c1ccc(F)cc1 (stereo not drawn),34000 nM,86,–
380 nM,540 nM,Cc1ccc(/C=N/N=C(\N)CC(O)c2ccc3ccccc3c2)cc1 (stereo not drawn),103000 nM,190,–
> 10000 nM,> 10000 nM,N/C(CC(O)c1ccc2ccccc2c1)=N\N=C\c1ccc(C(F)(F)F)cc1 (stereo not drawn),–,–,–
620 nM,380 nM,COc1ccc(/C=N/N=C(\N)CC(O)c2ccc3ccccc3c2)cc1 (stereo not drawn),69000 nM,182,–
1300 nM,1100 nM,CCOc1cc(/C=N/N=C(\N)CC(O)c2ccc3ccccc3c2)ccc1O (stereo not drawn),78000 nM,71,–
2500 nM,2000 nM,N/C(CC(O)c1ccc2ccccc2c1)=N\N=C\c1ccc(F)cc1 (stereo not drawn),> 298000 nM,> 149,inhibition at 40 µM (Plasmodium falciparum [10]): 25%
> 10000 nM,4000 nM,N/C(CC(O)c1ccc2ccccc2c1)=N\N=C\c1ccc(F)cc1F (stereo not drawn),93000 nM,23,–
700 nM,1900 nM,N/C(CC(O)c1ccc2ccccc2c1)=N\N=C\c1ccc(Cl)c(Cl)c1 (stereo not drawn),100000 nM,52,–
> 10000 nM,> 10000 nM,N/C(CC(O)c1ccc2ccccc2c1)=N\N=C\c1cccnc1 (stereo not drawn),–,–,–
> 10000 nM,> 10000 nM,N/C(CC(O)c1ccc2ccccc2c1)=N\N=C\c1ccco1 (stereo not drawn),–,–,–
28 nM,16 nM,N/C(CC(O)c1cc2ccccc2c2ccccc12)=N\N=C\c1ccccc1 (stereo not drawn),6100 nM,383,IC50 (Plasmodium falciparum [7]): 180 nM
–,–,"O[C@@H](c1cc(C(F)(F)F)nc2c(C(F)(F)F)cccc12)[C@H]1CCCCN1 (relative stereo) [(S,R)-MEFLOQUINE]",4500 nM,–,IC50 (Plasmodium falciparum [7]): 100 nM
–,–,CCN(CC)CCCC(C)Nc1ccnc2cc(Cl)ccc12 (stereo not drawn) [CHLOROQUINE],78000 nM,–,inhibition at 120 µM (Plasmodium falciparum [14]): 44%

Structure (SMILES),IC50 (Plasmodium falciparum [1]),IC50 (Plasmodium falciparum [2]),IC50 (L6),selectivity ratio [3],also measured
N/C(CC(O)c1cccc2ccccc12)=N\N=C\c1ccc(F)cc1 (stereo not drawn),200 nM,60 nM,19000 nM,321,inhibition in vivo at 50 mg/kg (Plasmodium berghei [4]): 40%; concentration at 4 h [5]: 145 ng/mL; concentration at 1 h [6]: 316 ng/mL; IC50 (Plasmodium falciparum [7]): 780 nM; MSD (Plasmodium berghei [8]): 6.7 days; concentration at 24 h [9]: < 5 ng/mL
N/C(CC(O)c1cc2ccccc2c2ccccc12)=N\N=C\c1ccc(F)cc1 (stereo not drawn),11 nM,8.3 nM,16000 nM,1890,inhibition in vivo at 50 mg/kg (Plasmodium berghei [4]): 99.6%; concentration at 4 h [5]: 3100 ng/mL; concentration at 1 h [6]: 4690 ng/mL; Activity (Mus musculus [11]): Non-toxic; IC50 (Plasmodium falciparum [7]): 370 nM; Activity (Mus musculus [12]): Non-toxic; Activity (Mus musculus [13]): Non-toxic; MSD (Plasmodium berghei [8]): 10 days; concentration at 24 h [9]: 86.1 ng/mL
C[C@H]1[C@H](OC(=O)CCC(=O)O)O[C@@H]2O[C@@]3(C)CC[C@H]4[C@H](C)CC[C@@H]1[C@@]24OO3 [ARTESUNATE],2 nM,–,24000 nM,–,IC50 (Plasmodium falciparum [7]): 44 nM
COc1cc([C@@H]2c3cc4c(cc3[C@H](O)[C@H]3COC(=O)[C@H]23)OCO4)cc(OC)c1OC [PODOFILOX],8300 nM,9200 nM,9.7 nM,0.0016,–

# — ChEMBL document CHEMBL3351566, “Blood schizontocidal and gametocytocidal activity of 3-hydroxy-N'-arylidenepropanehydrazonamides: a new class of antiplasmodial compounds” (J Med Chem, 2014)
